# The list is not random: actives were taken first. Their share in the collection is about 3.8%.
# GPR7 antag – antagonists of human GPR7 (neuropeptides B/W receptor 1); GPR7-expressing cells, fluorescence antagonist assay; P48145; 290,000 tested, 1.1% active; inhibition, % at 4.4 µM; in the data active = inhibition above about 16%, passing the limit was not always enough;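 note: cells stimulated with the agonist NPW; 0% = agonist with vehicle and 100% = vehicle without agonist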
# Target sequence (P48145 whole entry, looked up): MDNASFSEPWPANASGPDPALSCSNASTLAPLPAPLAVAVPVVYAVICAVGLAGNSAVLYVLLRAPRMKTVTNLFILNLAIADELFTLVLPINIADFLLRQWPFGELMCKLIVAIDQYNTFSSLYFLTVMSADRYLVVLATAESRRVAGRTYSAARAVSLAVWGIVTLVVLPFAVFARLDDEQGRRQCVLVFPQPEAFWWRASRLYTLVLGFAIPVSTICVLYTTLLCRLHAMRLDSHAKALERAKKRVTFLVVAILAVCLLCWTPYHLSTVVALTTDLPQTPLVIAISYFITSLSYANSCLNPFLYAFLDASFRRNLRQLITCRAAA
# CHO parental Ca – counter-screen: ATP calcium response change in parental CHO cells | parental CHO-K1, ATP-induced calcium, Fluo-8 fluorescence | inhibition, % at 5.6 µM | 330,000 tested, 0.63% active | AID 463079;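 active = inhibition above that plate's mean sample inhibition plus 3 SD, cut at about 26% in these data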;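 note: 0% = ATP-challenged DMSO wells and 100% = DMSO wells without ATP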
#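 Assay system – parental CHO cells · Reagent – ATP stimulus · Detection – intracellular calcium via Fluo-8 no-wash fluorescent dye · Evaluation – percent inhibition of ATP-evoked calcium rise, normalized to controls · Controls – ATP wells versus no-ATP DMSO wells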
# OX1R antag-1 – blocks the human orexin 1 receptor; O43613; CHO/OX1R cells, Fluo-8 calcium fluorescence, orexin A; inhibition, % at 5 µM; 330,000 tested, 0.43% active;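 active = inhibition above its plate's threshold, mean inhibition of all tested compounds on the plate plus 3 SD, cut at about 37% in these data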;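 note: 0% = orexin A challenge wells and 100% = SB-334867-A antagonist wells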
# OX1R antag-2 – antagonists of human orexin 1 receptor (OX1R); O43613; inhibition, % at 6.6 µM; 330,000 tested, 1.8% active; OX1R-expressing cells, FRET antagonist read-out; in the data active = inhibition mostly above about 38%, no sharp cut-off; inactive = mostly below about 40%;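 note: 0% = agonist challenge alone and 100% = reference antagonist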
# MPTP block – permeability transition pore inhibition | 360,000 tested, 1.4% active | inhibition, % at 10 µM | isolated mouse mitochondria, Ca2+ swelling absorbance, 30 min;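 active = inhibition of 50% or more, scaled per plate between neutral and stimulator controls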;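 note: 0% = DMSO wells given calcium and 100% = 1 mM EGTA wells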
# * hit, by the source's call; · = not tested or not shown.
SMILES,GPR7 antag,CHO parental Ca,OX1R antag-1,OX1R antag-2,MPTP block
COc1ccc(NC(=O)CSc2ccccc2)c([N+](=O)[O-])c1,-8,-10,-35,9,2
CN=c1sc2c(n1C)C(=O)c1ccccc1C2=O,·,·,·,·,1
Cc1cccc(NC(=O)NCCc2ccc(Cl)cc2)c1,-11,-4,-16,12,6
COc1cc(/C=C2\SC(=O)NC2=O)ccc1OCC(=O)N1CCOCC1,·,-14,16,52*,1
Cc1ccccc1OCCCc1c(C)n[nH]c1C,4,0,-2,24,0
O=C(NCCc1ccccc1)c1nccc2ccccc12,·,-9,-12,17,-1
Cc1noc(C)c1S(=O)(=O)N(C)C[C@H]1OCc2cnnn2CCCC(=O)N([C@@H](C)CO)C[C@H]1C,·,·,·,·,-1
O=c1c(-c2nnc(SCc3ccc(Cl)cc3Cl)o2)cccn1Cc1ccccc1,-5,43*,49*,52*,10
O=S(=O)(c1ccc2c(c1)OCCO2)N1CCN(Cc2ccc3c(c2)OCO3)CC1,19,-6,-29,11,2
CCCNS(=O)(=O)c1ccc2c(c1)n(C)c(=O)n2C,-16,0,-18,6,0
CN(C)CC(O)COc1cccc(OCC(O)CN(C)C)c1 (stereo not given),-9,7,-6,12,5
CCOC(=O)/C=c1\s/c(=C(\C#N)C(N)=O)n(-c2ccccc2)c1=O,1,-9,-12,57*,1
Cc1cc(CNC(=O)C(C)n2cc([N+](=O)[O-])cn2)c2ccccc2n1 (stereo not given),0,-27,13,69*,-2
CCOc1ccccc1NC(=O)Nc1ccccn1,-8,-21,-10,14,1
CCCNC(=O)COC(=O)c1cccnc1Nc1ccccc1F,-12,-11,-3,34,0
Cc1cccc(C)c1N=C1C(=O)Nc2ccccc21,-8,0,-11,2,0
O=C(N/N=C/c1ccc([N+](=O)[O-])o1)C(=O)Nc1ccc(C(=O)O)cc1,-4,-3,-7,60,1
O=C(Cc1ccc([N+](=O)[O-])cc1)N1CCN=C1SCc1ccccc1,-2,-7,-11,4,1
CCCOc1cccc(C2C(C(=O)c3ccc(C)o3)=C(O)C(=O)N2c2nc(C)c(C(C)=O)s2)c1 (stereo not given),-33,-20,-27,12,0
CCCCc1ccc(NC(=O)c2ccc(N(C)S(C)(=O)=O)cc2)cc1,-1,69*,10,17,1
COc1ccc(Cc2c(-c3ccc(Cl)cc3)nc3c(C)cc(Br)cn23)c(C)c1,·,·,·,·,0
COc1cccc(/C=C2\CC(C)Cc3c2nc2ccccc2c3C(=O)O)c1OC (stereo not given),-2,-6,-20,75*,-1
Cc1ccc(S(=O)(=O)NCc2ccccc2)cc1C(=O)NCc1ccccn1,-13,-18,-22,17,-2
N#CC1=C(SCC(=O)Nc2cccc3cccnc23)NC(=O)C(C#N)C12CCCCC2 (stereo not given),4,-9,-1,39*,33
Cc1c(C(=O)NC(Cc2ccccc2)c2nc3ccccc3[nH]2)cccc1[N+](=O)[O-] (stereo not given),10,-15,-32,19,37
SMILES,GPR7 antag,CHO parental Ca,OX1R antag-1,OX1R antag-2,MPTP block
CCC(=O)N1CCCC(C(=O)NCc2ccc(C(C)C)cc2)CC1 (stereo not given),·,·,·,·,-1
CCCOc1nc2c(c(=O)n(C)c(=O)n2C)n1C,-7,-7,-7,8,-1
COCCNC(=O)C1CCCN(C(=O)c2sccc2C)CC1 (stereo not given),·,·,·,·,-1
O=C(Nc1ccccc1)c1nc[nH]c1C(=O)NCc1ccccc1,·,3,-15,10,1
O=C(Nc1cc(S(=O)(=O)N2CCOCC2)ccc1O)c1ccc(S(=O)(=O)N2CCCCC2)cc1,·,-12,2,-4,-1
COc1ccc(C(C)(O)c2nc(-c3ccc4c(c3)OCO4)cs2)cc1 (stereo not given),·,·,·,·,2
O=C(CCCN1C(=O)S/C(=C\c2ccccc2)C1=O)NNC(=O)c1ccccc1O,0,7,1,56*,0
NC(=O)C1CCN(C2=C(Cl)C(=O)c3ccccc3C2=O)CC1,-10,7,3,62*,10
CC(=O)NNC(=O)CN1C(=O)/C(=C/c2ccccc2)SC1=S,21*,-13,-18,51,3
CC1=C(C(=O)OCc2ccccc2)C(c2ccc(C)o2)C2=C(CCCC2=O)N1 (stereo not given),3,-13,-21,17,4
O=S(=O)(c1cc(-c2nc3ccccc3s2)ccc1Cl)N1CCOCC1,23*,·,·,·,·
N#Cc1nc(COc2ccccc2)oc1N1CCCCCC1,3,54*,-23,25,-1
O=C(NC1CC1)c1ccc2c(c1)N(Cc1ccc(Cl)cc1)CCS2,11,-35,-22,46*,-1
O=C(NNC(=O)c1ccc([N+](=O)[O-])cc1)c1ccncc1,5,11,9,70*,-1
COc1ccc(CCNC(=O)N[C@@H](Cc2ccccc2)C(=O)O)cc1,4,-13,-38,6,0
COC(=O)c1sccc1-c1ccc(C(=O)Nc2cccc(Cl)c2)o1,0,14,13,74*,32
Cc1ccc2c(c1)c(C1=c3ccccc3=NC1=O)c(O)n2C,10,8,-7,22,2
C/C(=C1/C(=O)N(c2ccc([N+](=O)[O-])cc2)N=C1c1ccccc1)N(C)C,3,20,18,42*,·
CCCn1c(SCC(=O)Nc2ccccc2-c2ccccc2)nnc1-c1ccoc1C,-2,-9,-12,59*,2
Cc1cc(OCCCCCNCCO)cc(C)c1Cl,19*,-3,3,3,3
O=C(N/N=C/c1ccncc1)c1cccc([N+](=O)[O-])c1,3,-6,-4,57*,·
CC(C)N1CCN(Cc2ccc(OC3CCCC3)cc2)CC1CCO (stereo not given),-4,-11,-29,-1,1
O=C(NCc1cccs1)C(NS(=O)(=O)c1cccc2nsnc12)c1ccccc1 (stereo not given),11,-18,-27,49*,2
O=C(NC1CCCC1)C(c1ccccc1)N(Cc1ccc(F)cc1)C(=O)c1csnn1 (stereo not given),5,-30,-29,20,0
OC(CN1C2=NCCCN2c2ccccc21)c1ccc(Cl)cc1 (stereo not given),9,-10,-15,9,1
Oc1cccc(C=NN=C2c3ccccc3-c3ccccc32)c1,·,·,·,·,4
O=C(NCc1nnnn1-c1ccc(Cl)cc1)c1ccc(Br)o1,·,-21,-15,0,-1
COc1ccc(N(CC(=O)NCc2ccccc2C)S(=O)(=O)c2ccccc2[N+](=O)[O-])c(OC)c1,14,-17,14,64*,-1
Cc1cccn2c(=O)c3cc(C(=O)NCC4CCCO4)c(=N)n(C4CCCCC4)c3nc12 (stereo not given),-1,-24,-22,44*,0
